{"source": "paper PMC3384366", "about": "(International Journal of Nanomedicine, 2012)", "key": {"[1]": {"assay": "Oral pharmacokinetics of curcumin in plasma of freely mobile rats", "type": "in vivo, Male Sprague-Dawley rats", "conditions": "for AUC/dose: mean ± SEM, n = 4", "method_in_brief": "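Male Sprague-Dawley rats (215 ± 10 g) had jugular catheters placed under pentobarbital (50 mg/kg ip) and were used freely moving one day later. They were dosed by gavage at 1 g/kg. Heparinized jugular blood was drawn from 15 to 480 min, and plasma was stored at −20°C. Samples were assayed by HPLC with an internal standard (425 nm; acetonitrile/10 mM phosphate pH 3.5). Noncompartmental analysis, n = 4.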"}, "[2]": {"assay": "Cumulative excretion of curcumin in feces and urine", "type": "in vivo, Male Sprague-Dawley rats", "conditions": "rat, oral, 1 g/kg; collected up to 72 hours"}, "reverted rat gut sacs": {"tested_on": "reverted rat gut sacs", "assay": "Ex vivo curcumin absorption using reverted rat gut sacs", "type": "in vitro ADME, Male Sprague-Dawley rats", "conditions": "serosal fluid + sac tissue; 100 μg/mL, 60 minutes, 37°C; mean ± SE, n = 4", "method_in_brief": "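Rats (210 ± 10 g) killed by i.p. urethane/α-chloralose overdose. Small intestine rinsed with 0.9% saline, split into duodenum, jejunum and ileum in 37°C TC-199 (pH 7.4), everted, and tied into ~2 cm medium-filled sacs. Sacs shaken at 37°C in TC-199 with added 100 μg/mL test compound or nanoformulation, 1 h. Serosal fluid and acetonitrile-homogenized tissue protein-precipitated with internal standard, then analysed by HPLC; amounts summed.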"}, "[3]": {"conditions": "male, Sprague-Dawley, rat, plasma, po, 1 g/kg"}}}
{"compound": "COc1cc(/C=C/C(=O)CC(=O)/C=C/c2ccc(O)c(OC)c2)ccc1O", "note": "[Curcumin]", "values": [{"measurement": "AUC", "setting": "[1]; [3]", "value": 104, "unit": "ng·h/mL"}, {"measurement": "Cmax", "setting": "[1]; [3]", "value": "28 ± 10", "unit": "ng/mL"}, {"measurement": "Tmax", "setting": "[1]; [3]", "value": 45, "unit": "min"}, {"measurement": "Time for which curcumin could be detected in plasma after oral ingestion", "setting": "[1]; rat plasma, oral, 1 g/kg (b48 prints 1 mg/kg)", "value": 6, "unit": "h"}, {"measurement": "AUC/dose", "setting": "[1]; rat plasma, oral, 1 g/kg", "value": "0.0062 ± 0.003"}, {"measurement": "AUC/dose", "setting": "[1]; rat plasma, oral, 1 g/kg, listed as curcumin alone", "value": 0.0062}, {"measurement": "Accumulated percentage of curcumin in urine", "setting": "[2]", "value": "~0", "unit": "%"}, {"measurement": "Accumulated percentage of unabsorbed curcumin in feces", "setting": "[2]", "value": "~90", "unit": "%"}, {"measurement": "Curcumin amount after incubation, duodenum", "setting": "reverted rat gut sacs", "value": "0.47 ± 0.04", "unit": "µg"}, {"measurement": "Curcumin amount after incubation, ileum", "setting": "reverted rat gut sacs", "value": "0.85 ± 0.02", "unit": "µg"}, {"measurement": "Curcumin amount after incubation, jejunum", "setting": "reverted rat gut sacs", "value": "1.01 ± 0.05", "unit": "µg"}]}
